In brackets after ≈: the same amount, converted by molar mass.
Experiments:
[1] = species on record: Cavia porcellus; experiment: Inhibition of histamine stimulated chronotropic response in isolated guinea pig right atrium (1*10e-6 g/mL); format: functional, Cardiac atrium
Outline: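 Guinea pig right atrial strip, under 0.3-0.6 g initial tension in Tyrode solution at 30 °C, gassed with 95% O₂-5% CO₂; beating rate recorded by transducer. Histamine hydrochloride (1 × 10^-6 g/mL) raised rate. Test compound (1 × 10^-6 g/mL) was added 30 min after histamine washout. Percent inhibition compares histamine-induced rate increases before and 30 min after dosing.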

[2] = test system: Rattus norvegicus; experiment: Inhibition of histamine stimulated gastric acid secretion in lumen perfused stomach of anesthetized rats (1 mg/kg iv); format: functional
Outline: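 Male Sprague-Dawley rats (~250 g), fasted 24 h, anesthetized with urethane 1.25 g/kg ip. The opened stomach was lumen-perfused with saline, and the perfusate was titrated with 25 mM NaOH by autotitrator. Inhibition of histamine-stimulated acid output was measured after 1 mg/kg iv dosing; n = 2.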

[3] = test system: Helicobacter pylori; experiment: The lowest drug concentration that inhibited macroscopic colonial growth against Helicobacter pylori; value ranges from 0.39-0.78; format: functional
Outline: (§1)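 Agar dilution. Strains were precultured 3 days at 37 °C on Brucella agar with 3% horse serum and 2% starch, then suspended in buffered saline to McFarland No. 1. A 10²-fold dilution was spotted by multipoint replicator onto Brucella agar with 7% lysed horse blood carrying serial 2-fold drug dilutions. Plates were incubated 3 days at 37 °C under 10% CO₂. MIC is the lowest concentration preventing macroscopic colonial growth. Mean and range come from 10 strains: 8001, 8003, 8004, 8007, 8008, 8009, 8011, 9005, FP1530 and FP1532.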

[4] = test system: Helicobacter pylori; experiment: The lowest drug concentration that inhibited macroscopic colonial growth against Helicobacter pylori; value ranges from 3.13-50; format: functional; outline: as §1
[5] = test system: Campylobacter jejuni; experiment: Antimicrobial activity was measured against Campylobacter jejuni organism; range is between ( 0.39-6.25).; format: functional
[6] = test system: Helicobacter pylori; experiment: The lowest drug concentration that inhibited macroscopic colonial growth against Helicobacter pylori; value range is between 0.0063-0.1; format: functional; outline: as §1
[7] = test system: Neisseria gonorrhoeae; experiment: Antimicrobial activity was measured against Neisseria gonorrhoeae organism; range is between (0.39-100).; format: functional
[8] = test system: Clostridium perfringens; experiment: Antimicrobial activity was measured against Clostridium perfringens organism; range is between (0.025-0.05); format: functional
[9] = test system: Bacteroides fragilis; experiment: Antimicrobial activity was measured against B. fragilis; range is between (0.2-12.5).; format: functional
[10] = test system: Neisseria meningitidis; experiment: Antimicrobial activity was measured against Neisseria meningitidis organism; range is between (0.05-0.1).; format: functional
[11] = test system: Clostridioides difficile; experiment: Antimicrobial activity was measured against Clostridium difficile organism; range is between (0.1-0.78); format: functional
[12] = test system: Helicobacter pylori; experiment: The lowest drug concentration that inhibited macroscopic colonial growth against Helicobacter pylori.; format: functional; outline: as §1
[13] = test system: Helicobacter pylori; experiment: The lowest drug concentration that inhibited macroscopic colonial growth against Helicobacter pylori; Value ranges from 25-100; format: functional; outline: as §1
[14] = test system: Neisseria gonorrhoeae; experiment: Antimicrobial activity was measured against Neisseria gonorrhoeae organism; format: functional
[15] = test system: Bacteroides fragilis; experiment: Antimicrobial activity was measured against Bacteroides fragilis; format: functional, organism-based
[16] = test system: Neisseria meningitidis; experiment: Antimicrobial activity was measured against Neisseria meningitidis organism.; format: functional
[17] = test system: Helicobacter pylori; experiment: Determined the lowest drug concentration that inhibited macroscopic colonial growth against Helicobacter pylori.; format: functional; outline: as §1
[18] = test system: Helicobacter pylori; experiment: Antimicrobial activity was measured against Helicobacter pylori organism.; format: functional, organism-based; outline: as §1
[19] = test system: Campylobacter jejuni; experiment: Antimicrobial activity was measured against Campylobacter jejuni organism.; format: functional
[20] = test system: Clostridium perfringens; experiment: Antimicrobial activity was measured against Clostridium perfringens organism.; format: functional
[21] = test system: Clostridioides difficile; experiment: Antimicrobial activity was measured against Clostridium difficile organism.; format: functional
[22] = test system: Helicobacter pylori; experiment: microbe, parasite or virus in culture
[23] = test system: Helicobacter pylori; experiment: The lowest drug concentration that inhibited macroscopic colonial growth against Helicobacter pylori; value ranges from 12.5-50; format: functional; outline: as §1
[24] = test system: Helicobacter pylori; experiment: The lowest drug concentration that inhibited macroscopic colonial growth against Helicobacter pylori; Value ranges from 6.25-50; format: functional; outline: as §1
[25] = test system: Clostridium perfringens; experiment: Antimicrobial activity was measured against Clostridium perfringens organism; format: functional
[26] = test system: Helicobacter pylori; experiment: The lowest drug concentration that inhibited macroscopic colonial growth against Helicobacter pylori; value ranges from 0.2-0.39; format: functional; outline: as §1
[27] = test system: Bacteroides fragilis; experiment: Antimicrobial activity was measured against Bacteroides fragilis organism.; format: functional
[28] = test system: Helicobacter pylori; experiment: Antimicrobial activity was measured against Helicobacter pylori organism. Value ranges from (0.2-0.39); format: functional; outline: as §1
[29] = test system: Helicobacter pylori; experiment: The lowest drug concentration that inhibited macroscopic colonial growth against Helicobacter pylori; value ranges from 12.5-100; format: functional; outline: as §1
[30] = test system: Helicobacter pylori; experiment: The lowest drug concentration that inhibited macroscopic colonial growth against Helicobacter pylori; value ranges from 1.56-3.13; format: functional; outline: as §1
[31] = test system: Helicobacter pylori; experiment: The lowest drug concentration that inhibited macroscopic colonial growth against Helicobacter pylori; value ranges from 6.25-25; format: functional; outline: as §1
[32] = test system: Helicobacter pylori; experiment: The lowest drug concentration that inhibited macroscopic colonial growth against Helicobacter pylori; value ranges from 0.2-0.78; format: functional; outline: as §1
[33] = test system: Campylobacter jejuni; experiment: Antimicrobial activity was measured against Campylobacter jejuni organism. range is between is(12.5-50).; format: functional
[34] = test system: Helicobacter pylori; experiment: The lowest drug concentration that inhibited macroscopic colonial growth against Helicobacter pylori; value ranges from 0.0030-0.05; format: functional; outline: as §1

Compound `CC(=O)NCc1cccc(-c2csc(NC(=N)NCCOc3ccccc3)n2)c1` has an Inhibition [1] of 52%, an Inhibition [2] of 18% and an MIC [3] of 0.49 µg/mL (≈ 1.2 µM).

With `CC(=O)NCc1cccc(-c2csc(NC(=N)NCCNC(=O)c3ccccc3)n2)c1` the MIC [4] was 23 µg/mL (≈ 52.7 µM).

For `CC1(C)S[C@@H]2[C@H](NC(=O)[C@H](N)c3ccc(O)cc3)C(=O)N2[C@H]1C(=O)O` [AMOXICILLIN], the MIC [5] was 2.2 µg/mL (≈ 6.02 µM), the MIC [6] was 0.021 µg/mL (≈ 0.0575 µM) and the MIC [7] was 7.7 µg/mL (≈ 21.1 µM). The MIC [8] was 0.027 µg/mL (≈ 0.0739 µM), the MIC [9] was 2.1 µg/mL (≈ 5.75 µM) and the MIC [10] was 0.056 µg/mL (≈ 0.153 µM). It also gave an MIC [11] of 0.28 µg/mL (≈ 0.766 µM).

`CC(=O)NCc1cccc(-c2csc(N=C(N)N)n2)c1` was tested, and the MIC [12] was 16.5 µg/mL (≈ 57 µM).

Work on `CC(=O)NCc1ccc2c(c1)-c1nc(N=C(N)N)sc1CO2` yielded an MIC [13] of 62 µg/mL (≈ 195 µM).

“(2,5-Dihydroxy-4,7-dioxo-[1,3,2]dioxabismepan-5-yl)-acetic acid” was tested, and the MIC [14] was 4.7 µg/mL, the MIC [15] was 50 µg/mL and the MIC [16] was 12.5 µg/mL. It also gave an MIC [17] of 18 µg/mL, an MIC [18] of 8.7 µg/mL and an MIC [19] of 7.4 µg/mL. For the same compound, the MIC [20] was over 100 µg/mL and the MIC [21] was 50 µg/mL.

Work on `CN/C(=N\CCSCc1nc[nH]c1C)NC#N` [CIMETIDINE] yielded an MIC [22] of 1130 µg/mL (≈ 4480 µM), an Inhibition [1] of 43% and an Inhibition [2] of 53%.

Work on `CCO/N=C(\N)Nc1nc(-c2cccc(CNC(C)=O)c2)cs1` yielded an MIC [23] of 29 µg/mL (≈ 87 µM).

`COc1ccccc1CC/N=C(\N)Nc1nc2c(s1)CCOc1ccc(CNC(C)=O)cc1-2` was tested, and the MIC [24] was 18.9 µg/mL (≈ 40.6 µM).

In the case of `COCC/N=C(\N)Nc1nc(-c2cccc(CNC(C)=O)c2)cs1`, the MIC [14] is reported as over 100 µg/mL, the MIC [16] is reported as over 100 µg/mL and the MIC [25] is reported as over 100 µg/mL. It also gave an MIC [26] of 0.32 µg/mL (≈ 0.921 µM), an Inhibition [1] of 83% and an MIC [19] of over 100 µg/mL. It also gave an MIC [27] of over 100 µg/mL, an Inhibition [2] of 87% and an MIC [21] of over 100 µg/mL. It also gave an MIC [28] of 0.32 µg/mL (≈ 0.921 µM).

`CC(=O)NCc1cccc(-c2csc(N/C(N)=N/CCN(C)C)n2)c1` gave an MIC [29] of 57 µg/mL (≈ 158 µM).

`CC/N=C(\N)Nc1nc(-c2cccc(CNC(C)=O)c2)cs1` was tested, and the MIC [12] was 3.6 µg/mL (≈ 11.3 µM).

`CC(=O)NCc1cccc(-c2csc(NC(=N)NCCC(c3ccccc3)c3ccccc3)n2)c1` gave an MIC [30] of 2.5 µg/mL (≈ 5.17 µM).

Compound `C/N=C(\N)Nc1nc(-c2cccc(CNC(C)=O)c2)cs1` has an MIC [12] of 14.4 µg/mL (≈ 47.5 µM).

`CC(=O)NCc1cccc(-c2csc(NC(=N)NCCC#N)n2)c1` gave an MIC [31] of 19.3 µg/mL (≈ 56.4 µM).

`CC(=O)NCc1cccc(-c2csc(NC(=N)Nc3ccccc3)n2)c1` showed an Inhibition [1] of 23%, an MIC [32] of 0.52 µg/mL (≈ 1.42 µM) and an Inhibition [2] of 24%.

`CC(=O)Nc1ccc2c(c1)-c1nc(N=C(N)N)sc1CCO2` gave an MIC [12] of over 100 µg/mL.

For `COc1ccccc1CC/N=C(\N)Nc1nc(-c2cccc(CNC(C)=O)c2)cs1`, the MIC [14] was over 100 µg/mL, the MIC [16] was over 100 µg/mL and the MIC [33] was 20.5 µg/mL (≈ 48.4 µM). For the same compound, the MIC [34] was 0.017 µg/mL (≈ 0.0401 µM), the Inhibition [1] was 72% and the MIC [27] was over 100 µg/mL. The Inhibition [2] was 58%, the MIC [20] was over 100 µg/mL and the MIC [21] was over 100 µg/mL.
